The term Ki denotes a dissociation constant, usually derived from enzyme kinetics or from competition with a known ligand. High values mean a looser hold on the target, low ones a stronger hold on the target.

Data on 20 molecules can be found in ChEMBL document CHEMBL1129542, “trans-2-Aryl-N,N-dipropylcyclopropylamines: synthesis and interactions with 5-HT(1A) receptors” (J Med Chem, 1996).

The target of test [1] is T1, 5-hydroxytryptamine receptor 1A (Rattus norvegicus, UniProt P19327).
T1 sequence (P19327 whole entry): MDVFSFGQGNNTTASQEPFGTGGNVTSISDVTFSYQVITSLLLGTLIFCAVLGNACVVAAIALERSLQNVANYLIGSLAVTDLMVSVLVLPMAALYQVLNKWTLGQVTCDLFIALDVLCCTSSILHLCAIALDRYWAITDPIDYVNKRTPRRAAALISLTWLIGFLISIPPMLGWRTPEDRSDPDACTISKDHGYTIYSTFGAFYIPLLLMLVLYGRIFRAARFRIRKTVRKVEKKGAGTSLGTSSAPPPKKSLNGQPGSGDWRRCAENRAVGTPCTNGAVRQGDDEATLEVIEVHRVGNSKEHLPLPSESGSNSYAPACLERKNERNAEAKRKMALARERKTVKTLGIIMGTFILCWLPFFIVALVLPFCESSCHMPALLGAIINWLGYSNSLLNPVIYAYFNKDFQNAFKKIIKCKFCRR
As to the kind of experiment: In vitro binding affinity of compound towards 5-hydroxytryptamine 1A receptor was determined using [3H]8-OH-DPAT as radioligand; range=16-20. An outline of the steps: (§1)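 Rat (male Sprague–Dawley) cortex plus hippocampus membranes, washed twice in 50 mM Tris-HCl with 4.0 mM CaCl2 and 5.7 mM ascorbate, pH 7.5, pretreated with 10 μM pargyline. Competition against 2 nM [3H]-8-OH-DPAT with 1–300 nM compound, 5 mg/mL tissue, 37 °C for 10 min, then filtration. Nonspecific binding defined with 10 μM 5-HT. […] Range derived from the standard error of the estimate.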

In test [2] the target is T1, 5-hydroxytryptamine receptor 1A. As to the kind of experiment: In vitro binding affinity of compound towards 5-hydroxytryptamine 1A receptor was determined using [3H]8-OH-DPAT as radioligand; range=160-430. An outline of the steps:
as §1

The target is the same in test [3]. As to the kind of experiment: In vitro binding affinity of compound towards 5-hydroxytryptamine 1A receptor was determined using [3H]8-OH-DPAT as radioligand; range=710-980. In outline: as §1
Test [4] has the same target. As to the kind of experiment: In vitro binding affinity of compound towards 5-hydroxytryptamine 1A receptor was determined using [3H]8-OH-DPAT as radioligand; range=12-14. In outline:
as §1

For test [5] the target is unchanged. As to the kind of experiment: In vitro binding affinity of compound towards 5-hydroxytryptamine 1A receptor was determined using [3H]8-OH-DPAT as radioligand; range=78-140. An outline of the steps:
as §1

Test [6] has the same target. The test can be described thus: In vitro binding affinity of compound towards 5-hydroxytryptamine 1A receptor was determined using [3H]8-OH-DPAT as radioligand; range=85-130. In outline: as §1
The target is the same in test [7]. As to the kind of experiment: In vitro binding affinity of compound towards 5-hydroxytryptamine 1A receptor was determined using [3H]8-OH-DPAT as radioligand. In outline:
as §1

Test [8] shares this target. The test can be described thus: In vitro binding affinity of compound towards 5-hydroxytryptamine 1A receptor was determined using [3H]-8-OH-DPAT as radioligand; range=39-87. An outline of the steps: as §1
For test [9] the target is unchanged. The test can be described thus: In vitro binding affinity of compound towards 5-hydroxytryptamine 1A receptor was determined using [3H]-8-OH-DPAT as radioligand; range=21-28. In outline:
as §1

Test [10] shares this target. As to the kind of experiment: In vitro binding affinity of compound towards 5-hydroxytryptamine 1A receptor was determined using [3H]8-OH-DPAT as radioligand; range=20-23. In outline:
as §1

Test [11] shares this target. The test can be described thus: In vitro binding affinity of compound towards 5-hydroxytryptamine 1A receptor was determined using [3H]8-OH-DPAT as radioligand; range=184-503. An outline of the steps: as §1
The target is the same in test [12]. The test can be described thus: In vitro binding affinity of compound towards 5-hydroxytryptamine 1A receptor was determined using [3H]8-OH-DPAT as radioligand; range=19-23.
Test [13] shares this target. The test can be described thus: In vitro binding affinity of compound towards 5-hydroxytryptamine 1A receptor was determined using [3H]-8-OH-DPAT as radioligand; range=48-77. In outline:
as §1

Test [14] has the same target. As to the kind of experiment: In vitro binding affinity of compound towards 5-hydroxytryptamine 1A receptor was determined using [3H]8-OH-DPAT as radioligand; range=89-280. In outline:
as §1

For test [15] the target is unchanged. The test can be described thus: In vitro binding affinity of compound towards 5-hydroxytryptamine 1A receptor was determined using [3H]8-OH-DPAT as radioligand; range=2.7-3.6. An outline of the steps:
as §1

The target is the same in test [16]. As to the kind of experiment: In vitro binding affinity of compound towards 5-hydroxytryptamine 1A receptor was determined using [3H]8-OH-DPAT as radioligand; range=63-95. An outline of the steps: as §1
Test [17] has the same target. The test can be described thus: In vitro binding affinity of compound towards 5-hydroxytryptamine 1A receptor was determined using [3H]8-OH-DPAT as radioligand; range=174-224. In outline:
as §1

In [1], `CCCN(CCC)[C@@H]1C[C@H]1c1ccccc1OC` gave an inhibition constant (Ki) of 17 nM.

Molecule `CCCN(CCC)[C@H]1C[C@@H]1c1ccccc1OC` yielded an inhibition constant (Ki) in [2] of 230 nM.

In test [3], `CCCN(CCC)[C@H]1C[C@@H]1c1cccs1` gave a Ki of 820 nM.

In test [4], `CCCN(CCC)[C@@H]1C[C@H]1c1cccs1` returned a Ki of 11 nM.

In turn, `CCCN(CCC)C1CC1c1cccs1` (stereo not given) returned a Ki in test [4] of 13 nM.

With `CCCN(CCC)C1CC1c1cc(F)ccc1O` (stereo not given), the Ki in [5] came out at 99 nM.

`CCCN(CCC)C1CC1c1cccc(F)c1` (stereo not given) returned a Ki in test [6] of 100 nM.

The molecule `CCCN(CCC)C1CC1c1cc2ccccc2s1` (stereo not given) showed a Ki in test [7] greater than 1000 nM.

For the molecule `CCCN(CCC)[C@@H]1C[C@H]1c1cc(F)ccc1OC`, in [8], the Ki was found to be 60 nM.

`CCCN(CCC)C1CC1c1ccccc1` (stereo not given) had a Ki in test [9] of 24 nM.

Turning to `CCCN(CCC)C1CC1c1ccccc1Br` (stereo not given), the Ki in [10] stood at 22 nM.

Turning to `CCCN(CCC)[C@H]1C[C@@H]1c1cc(F)ccc1O`, the Ki in test [11] came out at 348 nM.

As to `CCCN(CCC)C1CC1c1ccsc1` (stereo not given), in [12], the Ki came out at 21 nM.

`CCCN(CCC)C1CC1c1ccccc1F` (stereo not given) showed a Ki in [13] of 59 nM.

For `CCCN(CCC)C1CC1c1ccccc1C(F)(F)F` (stereo not given), in test [7], the Ki is greater than 1000 nM.

`CCCN(CCC)C1CC1c1cccc(Cl)c1Cl` (stereo not given): the Ki in [7] was greater than 300 nM.

In the case of `CCCN(CCC)C1CC1c1cc(F)ccc1OC` (stereo not given), the Ki in [14] was 140 nM.

As for `CCCN(CCC)[C@@H]1C[C@H]1c1cc(F)ccc1O`, the Ki in test [15] is 3.2 nM.

`CCCN(CCC)C1CC1c1ccc(F)cc1` (stereo not given) returned a Ki in [16] of 76 nM.

In turn, `CCCN(CCC)[C@H]1C[C@@H]1c1cc(F)ccc1OC` had a Ki in test [17] of 199 nM.
